The record followed here is ChEMBL document CHEMBL1123397, “Antiarrhythmic activity of 17 beta-aminoestratrienes. Comparison of 3-ols and 3-acetates with the corresponding 3-(3-amino-2-hydroxypropyl) ethers” (1986).

The structures appear in SMILES notation. Values after ≈ are worked out from the molar mass of the structure shown. Some results are limits rather than exact numbers.

The species entered for experiment [1] is Cavia porcellus. Put plainly: Compound was tested for antiarrhythmic activity expressed as action potential height (AP) in guinea pig atria at 2(ug/mL) concentration. The format is functional, Heart. A digest of the protocol:
(§1)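 Guinea pig left atria pinned in a recording chamber, superfused with carbogen-gassed Krebs solution at 35 ± 0.5 °C and electrically stimulated. Transmembrane action potentials were recorded with conventional microelectrodes, giving RMP, AP height, APD50, APD90 and maximum rate of depolarization. Values are mean ± SEM from n cells across five preparations.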

For experiment [2], the species on record is Cavia porcellus. Put plainly: Compound was tested for antiarrhythmic activity (time taken to reach 50% repolarization) in guinea pig atria at 2(ug/mL) concentration. The format is functional, Heart. The gist of the method:
as §1

The species named for experiment [3] is Cavia porcellus. Put plainly: Compound was tested for antiarrhythmic activity (time taken to reach 50% repolarization) in guinea pig atria at 4(ug/mL) concentration. The format is functional, Heart. The gist of the method:
as §1

For experiment [4], the species on record is Cavia porcellus. Put plainly: Compound was tested for antiarrhythmic activity (time taken to reach 50% repolarization) in guinea pig atria at 8(ug/mL) concentration. The format is functional, Heart. A digest of the protocol:
as §1

Experiment [5] is filed under the species Cavia porcellus. The experiment is described as follows: Compound was tested for antiarrhythmic activity (time taken to reach 90% repolarization) in guinea pig atria at 2(ug/mL) concentration. The format is functional, Heart. A digest of the protocol: as §1
The species named for experiment [6] is Cavia porcellus. The experiment is described as follows: Compound was tested for antiarrhythmic activity (time taken to reach 90% repolarization) in guinea pig atria at 4(ug/mL) concentration. The format is functional, Heart. A digest of the protocol: as §1
Experiment [7] is filed under the species Cavia porcellus. The experiment is described as follows: Compound was tested for antiarrhythmic activity (time taken to reach 90% repolarization) in guinea pig atria at 8(ug/mL) concentration. The format is functional, Heart. The gist of the method:
as §1

Experiment [8] is filed under the species Cavia porcellus. Put plainly: Compound was tested for antiarrhythmic activity expressed as action potential height (AP) in guinea pig atria at 4(ug/mL) concentration. The format is functional, Heart. The gist of the method:
as §1

Experiment [9] is filed under the species Cavia porcellus. The experiment is described as follows: Compound was tested for antiarrhythmic activity expressed as action potential height (AP) in guinea pig atria at 8(ug/mL) concentration. The format is functional, Heart. A digest of the protocol:
as §1

Experiment [10] is filed under the species Cavia porcellus. The experiment is described as follows: Compound was tested for antiarrhythmic activity (maximum rate of phase 0 depolarization- MRD) in guinea pig atria at 2(ug/mL) concentration. The format is functional, Heart. A digest of the protocol: as §1
The species entered for experiment [11] is Cavia porcellus. The experiment is described as follows: Compound was tested for antiarrhythmic activity (maximum rate of phase 0 depolarization- MRD) in guinea pig atria at 4(ug/mL) concentration. The format is functional, Heart. The gist of the method:
as §1

Experiment [12] is filed under the species Cavia porcellus. The experiment is described as follows: Compound was tested for antiarrhythmic activity (maximum rate of phase 0 depolarization- MRD) in guinea pig atria at 8(ug/mL) concentration. The format is functional, Heart. The gist of the method:
as §1

The species entered for experiment [13] is Cavia porcellus. The experiment is described as follows: Compound was tested for antiarrhythmic activity expressed as resting membrane potential (RMP) in guinea pig atria at 2 ug/mL concentration. The format is functional. The conditions noted are these: Heart. The gist of the method:
as §1

For experiment [14], the species on record is Cavia porcellus. The experiment is described as follows: Compound was tested for antiarrhythmic activity expressed as resting membrane potential (RMP) in guinea pig atria at 4 ug/mL concentration. The format is functional. The conditions noted are these: Heart. A digest of the protocol: as §1
Experiment [15] is filed under the species Cavia porcellus. Put plainly: Compound was tested for antiarrhythmic activity expressed as resting membrane potential (RMP) in guinea pig atria at 8 ug/mL concentration. The settings on record: Heart. The format is functional. A digest of the protocol:
as §1

For experiment [16], the species on record is Cavia porcellus. Put plainly: Concentration required to reduce maximum following frequencu (MFF) of isolated guinea pig atria by 25%. The format is functional. A digest of the protocol: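 Guinea pig left atria in an organ bath of Krebs solution at 35 °C, gassed with carbogen, electrically driven, isometric contractions recorded. Drugs added cumulatively; maximum following frequency determined 6 min after each concentration. Concentration reducing MFF by 25% (EC25) calculated from six preparations.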

The species named for another experiment is Mus musculus. The experiment is described as follows: ED 50 value against aconitine-induced arrhythmias in mice. The format is functional. The gist of the method: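 Anaesthetised mice were given test compound intraperitoneally, then aconitine intravenously to induce arrhythmia. At least three doses were tested in separate groups (n = 6-10). ED50 is the dose raising the arrhythmogenic aconitine dose 50% above the control requirement.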

The test system of experiment [17] is Rattus norvegicus. The experiment is described as follows: Effective dose of compound that antagonized arrhythmias evoked by coronary artery ligation in the rat was measured at 0.5 mg/kg dose. The format is functional.
Experiment [18] concerns Rattus norvegicus. The experiment is described as follows: Compound was tested for antagonism of Ventricular Fibrilloflutter (VF) evoked by coronary artery ligation in the rat measured at 0.2 mg/kg dose. The format is functional, Heart. A digest of the protocol: (§2)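 Male Wistar rats, anaesthetised and artificially ventilated, with left thoracotomy; silk suture under main left coronary artery. After stabilization, test drug or vehicle i.v.; 14 min later isoprenaline 10 μg/kg; 1 min after that the ligature was tightened and VF incidence recorded over 30 min. Carotid pressure and lead II ECG monitored continuously. 7-12 animals per group.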

Experiment [19] concerns Rattus norvegicus. Put plainly: Effect on heart rate after isoprenaline induced tachycardia in the anesthetized rat at 0.5 mg/kg dose. The format is functional. The gist of the method:
(§3)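 Same ligation protocol in anaesthetised male Wistar rats. Heart rate was taken from the lead II ECG at three points: just before i.v. drug or vehicle, 14 min after it (just before isoprenaline 10 μg/kg), and 1 min after isoprenaline. Pre vs post rates and isoprenaline responses vs controls were compared by Student's t test. Mean ± SEM of 7-12 observations.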

The subject of experiment [20] is Rattus norvegicus. Put plainly: Effect on heart rate before isoprenaline induced tachycardia in the anesthetized rat at 0.5 mg/kg dose. The format is functional. A digest of the protocol: as §3
The subject of experiment [21] is Rattus norvegicus. Put plainly: Effect on heart rate on 1 min post isoprenaline induced tachycardia in the anesthetized rat at 0.5 mg/kg dose. The format is functional. The gist of the method: (§4)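 Test drug or vehicle was given i.v., and isoprenaline (10 µg/kg) 14 min later. Heart rate was read from the lead II ECG just before drug, at 14 min (pre-isoprenaline) and 1 min after isoprenaline. Compared by Student's t test; 7–12 animals per group; mean ± SEM.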

Experiment [22] concerns Rattus norvegicus. Put plainly: Compound was tested for antagonism of Ventricular Fibrilloflutter (VF) evoked by coronary artery ligation in the rat measured at 0.5 mg/kg dose. The format is functional, Heart. The gist of the method: as §2
The test system of experiment [23] is Rattus norvegicus. Put plainly: Antagonism of Ventricular Fibrilloflutter (VF) evoked by coronary artery ligation in the rat measured at 2 mg/kg dose. The format is functional, Heart. The gist of the method: as §2
Experiment [24] concerns Rattus norvegicus. The experiment is described as follows: Mean change in heart rate recorded 14 min after the administration of compound. The format is functional. A digest of the protocol: as §4
Experiment [25] is filed under the species Rattus norvegicus. The experiment is described as follows: Maximum increase in heart rate evoked by isoprenaline. The format is functional. The gist of the method: as §4
Experiment [26] concerns Rattus norvegicus. Put plainly: Compound that antagonized arrhythmias evoked by coronary artery ligation in the rat was measured at 0.2 mg/kg dose. The format is functional. A digest of the protocol:
as §2

Experiment [27] concerns Rattus norvegicus. The experiment is described as follows: Effect on heart rate before isoprenaline induced tachycardia in the anesthetized rat at 0.2 mg/kg dose. The format is functional. The gist of the method: as §3
In experiment [28] the test system is Rattus norvegicus. Put plainly: Effect on heart rate 1 min post isoprenaline induced tachycardia in the anesthetized rat at 0.2 mg/kg dose. The format is functional. The gist of the method:
as §3

The term EC25 denotes the concentration at which the effect reaches the 25% level. Lower therefore signals greater potency. One may read the ED50 as the dose at which the effect has come halfway, by size or by number of responders. Higher therefore signals weaker potency. On to `CN(C)C1[C@H](O)C[C@H]2[C@@H]3CCc4cc(O)ccc4[C@H]3CC[C@]12C` (some centres undefined), for which the AP in the experiment listed under Cavia porcellus [1] was 78.9 mV; in the experiment listed under Cavia porcellus [8] it was 73.5 mV; in the experiment filed under Cavia porcellus [9], 69.9 mV. For the same compound, the values for the APD50 in the experiment listed under Cavia porcellus [2], in the experiment filed under Cavia porcellus [3] and in the experiment listed under Cavia porcellus [4] were 29.6 ms, 29 ms and 43.5 ms, respectively. Besides, the APD90 was found to be 70.9 ms in the experiment listed under Cavia porcellus [5], 74.2 ms in the experiment filed under Cavia porcellus [6] and 98.9 ms in the experiment filed under Cavia porcellus [7]. Further, the MRD was 86 V s-1 in the experiment listed under Cavia porcellus [10], 60.1 V s-1 in the experiment listed under Cavia porcellus [11] and 30.5 V s-1 in the experiment listed under Cavia porcellus [12]. Besides, the RMP in the experiment listed under Cavia porcellus [13] stood at 70.1 mV; in the experiment filed under Cavia porcellus [14], 71.8 mV; in the experiment filed under Cavia porcellus [15] it was 69.3 mV. Besides, the concentration for an effect of 25% (EC25) in the experiment filed under Cavia porcellus [16] amounted to 1.86 µg/mL (≈ 5.9 µM). The ED50 in the experiment listed under Mus musculus was 11.5 mg/kg; with Rattus norvegicus [17] it was 0.15 mg/kg. In addition, the VF in the experiment with Rattus norvegicus [18] is reported as 33%; in the experiment on Rattus norvegicus [22], 13%; with Rattus norvegicus [23], 0%. The figures for the Heart rate with Rattus norvegicus [19], with Rattus norvegicus [20] and in the experiment on Rattus norvegicus [21] were 434 beats min-1, 442 beats min-1 and 490 beats min-1, respectively. In the experiment with Rattus norvegicus [24], the Change is listed as -1.8%. Also, the Increase in the experiment listed under Rattus norvegicus [25] worked out at 12.9%.
The compound `CNC1[C@H](O)C[C@H]2[C@@H]3CCc4cc(OC(C)=O)ccc4[C@H]3CC[C@]12C` (some centres undefined) came in with an EC25 in the experiment listed under Cavia porcellus [16] of 5.06 µg/mL (≈ 14.7 µM). Also, the ED50 in the experiment filed under Mus musculus amounted to 9 mg/kg. Besides, in the experiment on Rattus norvegicus [26], the ED50 at 0.2 mg/kg was less than 0.2 mg/kg. In the experiment on Rattus norvegicus [18], this compound displayed a VF of 29%. Moreover, the Heart rate in the experiment on Rattus norvegicus [27] is 403 beats min-1; with Rattus norvegicus [28] it was 392 beats min-1. In the experiment on Rattus norvegicus [24], the Change is reported as -10.9%. In the experiment filed under Rattus norvegicus [25], this compound displayed an Increase of 9.2%.
